Measurements taken from ChEMBL document CHEMBL1148372 (J Med Chem, 2004).
The source made the active and inactive calls. The calls are words filed in the database; no cut-off is given here.

Assays:
D(4) dopamine receptor [1] = target: T1, D(4) dopamine receptor (Homo sapiens, UniProt P21917); assay: In vitro EC50 tested on HEK293 cells co-transfected with human Dopamine receptor D4.4 using FLIPR assay; type: cell-based
T1 sequence (P21917 whole entry): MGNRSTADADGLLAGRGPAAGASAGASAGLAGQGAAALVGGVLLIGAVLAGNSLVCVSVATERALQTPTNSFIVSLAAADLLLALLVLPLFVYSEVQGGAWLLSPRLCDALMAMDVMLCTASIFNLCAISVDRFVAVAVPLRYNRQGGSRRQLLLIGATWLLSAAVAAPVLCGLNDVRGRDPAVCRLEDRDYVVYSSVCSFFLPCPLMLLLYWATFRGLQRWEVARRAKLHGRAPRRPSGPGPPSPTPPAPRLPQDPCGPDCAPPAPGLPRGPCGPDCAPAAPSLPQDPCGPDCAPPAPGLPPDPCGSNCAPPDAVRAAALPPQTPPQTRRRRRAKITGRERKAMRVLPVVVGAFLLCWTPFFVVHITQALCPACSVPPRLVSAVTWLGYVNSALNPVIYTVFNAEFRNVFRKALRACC
In short: (§1)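 HEK293 cells coexpressing human D4.4 receptor and Gαqo5, plated at 20 000 cells/well and grown 2 days. Loaded 1 h at 23 °C with 4 µM Fluo-4 plus 0.04% Pluronic F-127 in DPBS, washed four times. Compound added, fluorescence read over 3 min.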

[2] = target: T2, D(4) dopamine receptor (Homo sapiens) (UniProt P21917); assay: In vitro efficacy tested on human Dopamine receptor D4.4 were co-expressed with GRqo5 in HEK293 cells using FLIPR assay (Efficacy relative to 10 uM dopamine); type: cell-based; in short: as §1
T2 sequence (whole entry): T1 sequence (P21917 whole entry)

[3] = target: T2, D(4) dopamine receptor (Homo sapiens); assay: In vitro efficacy tested on human D4.4 receptor were coexpressed with GRqo5 in HEK293 cells using FLIPR assay (Efficacy relative to 10 uM dopamine); type: cell-based; in short: as §1
Rattus norvegicus [4] = assay: In vivo maximal penile erection in rats 60 min after subcutaneous administration; type: functional
In short: (§2)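 Conscious male Wistar rats, adapted 60 min to a dim red-lit room, tested between 9:00 a.m. and 3:00 p.m. Dosed subcutaneously, then caged singly and observed directly for 60 min. Percent incidence is the share of animals with one or more erections; 8–30 animals per group. Maximally effective dose is the dose giving peak incidence, with significance versus control.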

Rattus norvegicus [5] = assay: In vivo maximal effective dose tested in rats for erection 60 min after subcutaneous administration; type: functional; in short: as §2
D(4) dopamine receptor [6] = target: T1, D(4) dopamine receptor; assay: In vitro effective concentration tested on HEK293 cells co-transfected with human D4.4 receptor using FLIPR assay; type: cell-based
In short: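 Human D4.4 receptor co-expressed with Gαqo5 in HEK293 cells, plated at 20 000 cells/well and grown 2 days. Loaded with 4 µM Fluo-4 and 0.04% Pluronic F-127 in DPBS with glucose and pyruvate for 1 h at 23 °C, then washed. Compound added and fluorescence read over 3 min on FLIPR. […] EC50 is the concentration giving half-maximal response.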

D(4) dopamine receptor [7] = target: T3, D(4) dopamine receptor (Rattus norvegicus, UniProt P30729); assay: In vitro effective concentration tested on HEK293 cells co-transfected with rat Dopamine receptor D4 using FLIPR assay; type: cell-based
T3 sequence (P30729 whole entry): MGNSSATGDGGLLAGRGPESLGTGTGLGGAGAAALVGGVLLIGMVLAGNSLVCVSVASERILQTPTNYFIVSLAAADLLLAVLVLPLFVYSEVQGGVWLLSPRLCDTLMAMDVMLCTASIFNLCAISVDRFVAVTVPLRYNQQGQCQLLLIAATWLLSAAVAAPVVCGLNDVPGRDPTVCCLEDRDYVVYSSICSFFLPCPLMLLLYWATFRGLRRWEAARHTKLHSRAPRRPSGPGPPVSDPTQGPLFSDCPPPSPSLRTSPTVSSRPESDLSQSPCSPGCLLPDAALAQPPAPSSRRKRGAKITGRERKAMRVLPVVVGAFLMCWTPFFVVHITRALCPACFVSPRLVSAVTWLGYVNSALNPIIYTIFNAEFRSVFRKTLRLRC

[8] = target: D(2) dopamine receptor (Rattus norvegicus) (UniProt P61169); assay: In vitro efficacy tested on rat Dopamine receptor D2 were co-expressed with GRqo5 in HEK293 cells using FLIPR assay (Efficacy relative to 10 uM dopamine); type: cell-based
Chain of D(2) dopamine receptor (Rattus norvegicus) (P61169 whole entry): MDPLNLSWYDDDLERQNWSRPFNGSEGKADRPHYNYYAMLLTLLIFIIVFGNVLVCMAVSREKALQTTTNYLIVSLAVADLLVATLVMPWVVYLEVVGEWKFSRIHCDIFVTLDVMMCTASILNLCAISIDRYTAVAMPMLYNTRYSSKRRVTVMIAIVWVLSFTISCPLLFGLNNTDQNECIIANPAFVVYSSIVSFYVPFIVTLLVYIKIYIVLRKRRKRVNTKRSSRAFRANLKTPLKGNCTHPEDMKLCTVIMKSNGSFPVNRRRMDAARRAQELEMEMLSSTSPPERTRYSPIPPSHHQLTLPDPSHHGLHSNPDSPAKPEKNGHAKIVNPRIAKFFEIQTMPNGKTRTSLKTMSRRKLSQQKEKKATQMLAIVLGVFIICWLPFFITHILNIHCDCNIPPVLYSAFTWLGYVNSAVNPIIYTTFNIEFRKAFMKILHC

D(4) dopamine receptor [9] = target: T1, D(4) dopamine receptor; assay: In vitro binding affinity tested on HEK293 cells co-transfected with human D4.4 receptor using [3H]spiperone as a radioligand […]; type: cell-based
In short: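 Competition binding to membranes from HEK-293 cells transfected with human D4.4, stored at −80 °C. Radioligand was 0.1 nM [3H]-spiperone, incubated 2 h in 50 mM Tris-HCl pH 7.4 with 5 mM KCl, 120 mM NaCl, 5 mM MgCl2 and 1 mM EDTA. Compounds were in buffer with 0.1% ascorbic acid. Samples were filtered through glass fibre and washed three times with cold Tris. Bound radioactivity was counted by scintillation to give Ki.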

D(4) dopamine receptor [10] = target: T1, D(4) dopamine receptor; assay: In vitro inhibitory concentration tested on human D4.4 receptor in HEK293 cells using FLIPR assay; type: cell-based

SMILES | EC50 (D(4) dopamine receptor [1]) | Efficacy [2] | Efficacy [3] | also measured
C[C@H]1CN(c2ccccn2)CCN1Cc1nc2ccccc2[nH]1 | 52 nM | 43% |  | 
CS(=O)(=O)c1cccnc1N1CCN(Cc2nc3ccccc3[nH]2)CC1 | 136 nM | 27% |  | 
c1ccc(Cc2ccccc2N2CCN(Cc3nc4ccccc4[nH]3)CC2)nc1 |  |  | inactive | 
CC(C)n1c(CN2CCN(c3ccccn3)CC2)nc2ccccc21 |  |  | inactive | 
C[C@@H]1CN(c2ccccn2)CCN1Cc1nc2ccccc2[nH]1 | 64 nM | 34% |  | 
c1ccc(N2CCN(CCc3nc4ccccc4[nH]3)CC2)nc1 | 23 nM | 62% |  | 
Clc1ccc(N2CCN(Cc3nc4ccccc4[nH]3)CC2)nn1 |  |  | inactive | 
Fc1cccnc1N1CCN(Cc2nc3ccccc3[nH]2)CC1 | 24 nM | 27% |  | Activity (Rattus norvegicus [4]): 75%; Effective dose (Rattus norvegicus [5]): 0.01 µM/kg
c1ccc(Cn2c(CN3CCN(c4ccccn4)CC3)nc3ccccc32)cc1 |  |  | inactive | 
CN(C)C(=O)n1c(CN2CCN(c3ccccn3)CC2)nc2ccccc21 |  |  | inactive | 
C1=C(c2ccccc2)CCN(Cc2nc3ccccc3[nH]2)C1 |  | 48% |  | EC50 (D(4) dopamine receptor [6]): 228 nM
C1=C(c2ccccn2)CCN(Cc2nc3ccccc3[nH]2)C1 |  | 63% |  | EC50 (D(4) dopamine receptor [6]): 11 nM; Activity (Rattus norvegicus [4]): 75%; Effective dose (Rattus norvegicus [5]): 0.03 µM/kg
COc1ccccc1C1CCN(Cc2nc3ccccc3[nH]2)CC1 | 100 nM | 34% |  | 
CCc1ccccc1N1CCN(Cc2nc3ccccc3[nH]2)CC1 |  |  | inactive | 
COc1ccccc1N1CCN(Cc2nc3ccccc3[nH]2)CC1 | 12.4 nM | 48% |  | Activity (Rattus norvegicus [4]): 60%; Effective dose (Rattus norvegicus [5]): 0.01 µM/kg
NCCc1ccc(O)c(O)c1 [DOPAMINE] |  |  |  | EC50 (D(4) dopamine receptor [7]): 2.4 nM; Efficacy [8]: 100%
c1cnc(N2CCN(Cc3nc4ccccc4[nH]3)CC2)nc1 | 44.8 nM | 49% |  | Activity (Rattus norvegicus [4]): 85%; Effective dose (Rattus norvegicus [5]): 0.1 µM/kg
c1ccc(C2CCN(Cc3nc4ccccc4[nH]3)CC2)nc1 | 14 nM | 51% |  | 
N#Cc1ccccc1N1CCN(Cc2nc3ccccc3[nH]2)CC1 | 14.6 nM | 46% |  | Activity (Rattus norvegicus [4]): 65%; Effective dose (Rattus norvegicus [5]): 0.003 µM/kg
CCOc1ccccc1N1CCN(Cc2nc3ccccc3[nH]2)CC1 | 25 nM | 31% |  | 
Cc1ccc(N2CCN(Cc3nc4ccccc4[nH]3)CC2)cc1C |  |  |  | Ki (D(4) dopamine receptor [9]): 1.5 nM; IC50 (D(4) dopamine receptor [10]): 5 nM
Oc1ccc(N2CCN(Cc3nc4ccccc4[nH]3)CC2)nn1 |  |  | inactive | 

SMILES | EC50 (D(4) dopamine receptor [1]) | Efficacy [2] | Efficacy [3] | also measured
CN1CCc2cccc3c2[C@H]1Cc1ccc(O)c(O)c1-3 [APOMORPHINE] |  |  |  | EC50 (D(4) dopamine receptor [7]): 5.5 nM; Efficacy [8]: 103%; Activity (Rattus norvegicus [4]): 91%; Effective dose (Rattus norvegicus [5]): 0.1 µM/kg
Oc1ccccc1N1CCN(Cc2nc3ccccc3[nH]2)CC1 |  |  | inactive | 
Brc1cc(Br)c2[nH]c(CN3CCN(c4ccccn4)CC3)nc2c1 | 416 nM | 37% |  | Activity (Rattus norvegicus [4]): 60%; Effective dose (Rattus norvegicus [5]): 0.03 µM/kg
Cc1ccc(C)c(N2CCN(Cc3nc4ccccc4[nH]3)CC2)c1 |  |  |  | Ki (D(4) dopamine receptor [9]): 3.8 nM; IC50 (D(4) dopamine receptor [10]): 1 nM
c1cnnc(N2CCN(Cc3nc4ccccc4[nH]3)CC2)c1 |  |  | inactive | 
CCc1cnc(N2CCN(Cc3nc4ccccc4[nH]3)CC2)nc1 |  |  | inactive | 
Cc1cccc(C)c1N1CCN(Cc2nc3ccccc3[nH]2)CC1 |  |  | inactive | 
CCn1c(CN2CCN(c3ccccn3)CC2)nc2ccccc21 |  |  | inactive | 
CSc1ccccc1N1CCN(Cc2nc3ccccc3[nH]2)CC1 | 86 nM | 42% |  | 
N#Cc1cccnc1N1CCN(Cc2nc3ccccc3[nH]2)CC1 | 13.9 nM | 50% |  | 
FC(F)(F)c1ccnc(N2CCN(Cc3nc4ccccc4[nH]3)CC2)n1 |  |  | inactive | 
Clc1ccccc1N1CCN(Cc2nc3ccccc3[nH]2)CC1 | 7.2 nM | 39% |  | 
Fc1ccccc1N1CCN(Cc2nc3ccccc3[nH]2)CC1 | 14.7 nM | 42% |  | Activity (Rattus norvegicus [4]): 70%; Effective dose (Rattus norvegicus [5]): 0.01 µM/kg
Clc1cccnc1N1CCN(Cc2nc3ccccc3[nH]2)CC1 |  |  | inactive | 
Fc1ccc2[nH]c(CN3CCN(c4ccccn4)CC3)nc2c1 | 8 nM | 57% |  | Activity (Rattus norvegicus [4]): 75%; Effective dose (Rattus norvegicus [5]): 0.01 µM/kg
O=[N+]([O-])c1cccnc1N1CCN(Cc2nc3ccccc3[nH]2)CC1 |  |  | inactive | 
O=[N+]([O-])c1ccccc1N1CCN(Cc2nc3ccccc3[nH]2)CC1 | 3.9 nM | 40% |  | 
Cn1c(CN2CCN(c3ccccn3)CC2)nc2ccccc21 |  |  | inactive | 
Cc1cccc(N2CCN(Cc3nc4ccccc4[nH]3)CC2)n1 | 36.2 nM | 36% |  | Activity (Rattus norvegicus [4]): 62%; Effective dose (Rattus norvegicus [5]): 0.03 µM/kg
COc1ccc2[nH]c(CN3CCN(c4ccccn4)CC3)nc2c1 |  |  | inactive | 
O=C(N1CCCC1)n1c(CN2CCN(c3ccccn3)CC2)nc2ccccc21 |  |  | inactive | 
